Tests used:
[1] = target: T1, Retinoic acid receptor RXR-beta (Homo sapiens) (UniProt P28702); experiment: Percent transcriptional activation relative to ATRA in CV-1 cells expressing Retinoid X receptor RXR beta; format: functional, cell-based
T1 sequence (whole entry): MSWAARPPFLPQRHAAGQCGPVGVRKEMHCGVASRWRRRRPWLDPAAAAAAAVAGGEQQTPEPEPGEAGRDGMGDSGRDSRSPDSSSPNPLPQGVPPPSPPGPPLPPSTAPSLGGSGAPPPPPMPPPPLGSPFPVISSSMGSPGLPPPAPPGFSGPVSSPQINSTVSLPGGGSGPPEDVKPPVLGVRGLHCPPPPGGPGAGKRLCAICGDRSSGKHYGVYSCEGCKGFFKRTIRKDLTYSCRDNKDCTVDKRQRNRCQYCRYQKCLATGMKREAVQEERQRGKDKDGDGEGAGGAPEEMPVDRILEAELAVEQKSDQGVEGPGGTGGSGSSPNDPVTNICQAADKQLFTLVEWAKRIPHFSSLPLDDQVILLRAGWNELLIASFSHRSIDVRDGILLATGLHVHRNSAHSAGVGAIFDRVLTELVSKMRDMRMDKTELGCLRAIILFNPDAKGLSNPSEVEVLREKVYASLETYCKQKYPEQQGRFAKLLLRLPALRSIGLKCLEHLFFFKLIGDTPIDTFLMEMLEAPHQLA
In short: (§1)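 Cotransfection transactivation assay in CV-1 cells. Full dose-response curves ran from 10^-12 to 10^-5 M. Efficacy is expressed as percent of the ATRA response, with ATRA set at 100%. Values are mean ± SEM of at least three separate experiments, each with triplicate determinations.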

[2] = target: T2, Retinoic acid receptor gamma (Homo sapiens) (UniProt P13631); experiment: Percent transcriptional activation relative to ATRA in CV-1 cells expressing Retinoic acid receptor RAR gamma; format: functional, cell-based; in short: as §1
T2 sequence (whole entry): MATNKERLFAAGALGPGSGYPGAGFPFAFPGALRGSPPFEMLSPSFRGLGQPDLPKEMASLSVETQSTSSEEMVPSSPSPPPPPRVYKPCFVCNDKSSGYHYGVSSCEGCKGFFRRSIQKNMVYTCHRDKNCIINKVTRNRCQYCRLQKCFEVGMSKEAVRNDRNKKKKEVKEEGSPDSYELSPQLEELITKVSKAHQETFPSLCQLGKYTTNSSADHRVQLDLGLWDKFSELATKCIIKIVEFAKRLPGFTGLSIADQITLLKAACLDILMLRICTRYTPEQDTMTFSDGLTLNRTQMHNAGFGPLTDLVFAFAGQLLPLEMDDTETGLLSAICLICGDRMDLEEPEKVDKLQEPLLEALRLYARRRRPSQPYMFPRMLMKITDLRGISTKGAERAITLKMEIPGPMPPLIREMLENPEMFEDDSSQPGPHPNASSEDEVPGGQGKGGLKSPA

[3] = target: T3, Retinoic acid receptor alpha (Homo sapiens) (UniProt P10276); experiment: Percent transcriptional activation relative to ATRA in CV-1 cells expressing Retinoic acid receptor RAR alpha; format: functional, cell-based; in short: as §1
T3 sequence (whole entry): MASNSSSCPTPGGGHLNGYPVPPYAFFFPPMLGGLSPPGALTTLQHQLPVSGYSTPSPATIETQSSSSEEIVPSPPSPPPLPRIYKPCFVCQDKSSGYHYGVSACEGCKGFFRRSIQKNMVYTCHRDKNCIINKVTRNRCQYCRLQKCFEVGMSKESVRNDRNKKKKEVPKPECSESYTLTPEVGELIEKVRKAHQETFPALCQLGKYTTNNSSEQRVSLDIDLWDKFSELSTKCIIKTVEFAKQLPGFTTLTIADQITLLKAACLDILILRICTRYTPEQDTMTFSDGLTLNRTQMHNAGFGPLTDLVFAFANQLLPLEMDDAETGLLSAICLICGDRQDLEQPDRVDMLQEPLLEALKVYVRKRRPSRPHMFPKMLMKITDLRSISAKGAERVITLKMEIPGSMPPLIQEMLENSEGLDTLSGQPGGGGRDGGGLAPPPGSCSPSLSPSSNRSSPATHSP

[4] = target: T4, Retinoic acid receptor RXR-beta (Homo sapiens, UniProt P28702); experiment: Inhibition of [3H]9-cis-RA binding to Retinoid X receptor RXR beta
T4 sequence (P28702 whole entry): T1 sequence (whole entry)

[5] = target: T5, Retinoic acid receptor RXR-alpha (Homo sapiens, UniProt P19793); experiment: Inhibition of [3H]9-cis-RA binding to Retinoid X receptor RXR alpha
T5 sequence (P19793 whole entry): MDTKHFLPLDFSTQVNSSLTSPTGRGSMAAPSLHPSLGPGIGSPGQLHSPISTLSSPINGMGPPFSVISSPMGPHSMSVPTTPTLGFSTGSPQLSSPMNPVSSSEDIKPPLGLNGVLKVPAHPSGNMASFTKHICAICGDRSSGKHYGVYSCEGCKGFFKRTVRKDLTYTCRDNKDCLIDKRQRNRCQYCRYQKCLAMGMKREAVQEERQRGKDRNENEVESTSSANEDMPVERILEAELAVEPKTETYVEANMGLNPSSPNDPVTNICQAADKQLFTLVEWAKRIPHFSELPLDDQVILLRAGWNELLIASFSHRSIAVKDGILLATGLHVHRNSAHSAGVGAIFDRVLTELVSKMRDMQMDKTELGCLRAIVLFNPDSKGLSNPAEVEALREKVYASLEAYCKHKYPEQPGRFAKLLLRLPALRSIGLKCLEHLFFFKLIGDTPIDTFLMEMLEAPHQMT

[6] = target: T5, Retinoic acid receptor RXR-alpha; experiment: Transcriptional activation in CV-1 cells expressing Retinoid X receptor RXR alpha; format: functional, cell-based
[7] = target: T6, Retinoic acid receptor RXR-gamma (Homo sapiens, UniProt P48443); experiment: Inhibition of [3H]9-cis-RA binding to Retinoid X receptor RXR gamma
T6 sequence (P48443 whole entry): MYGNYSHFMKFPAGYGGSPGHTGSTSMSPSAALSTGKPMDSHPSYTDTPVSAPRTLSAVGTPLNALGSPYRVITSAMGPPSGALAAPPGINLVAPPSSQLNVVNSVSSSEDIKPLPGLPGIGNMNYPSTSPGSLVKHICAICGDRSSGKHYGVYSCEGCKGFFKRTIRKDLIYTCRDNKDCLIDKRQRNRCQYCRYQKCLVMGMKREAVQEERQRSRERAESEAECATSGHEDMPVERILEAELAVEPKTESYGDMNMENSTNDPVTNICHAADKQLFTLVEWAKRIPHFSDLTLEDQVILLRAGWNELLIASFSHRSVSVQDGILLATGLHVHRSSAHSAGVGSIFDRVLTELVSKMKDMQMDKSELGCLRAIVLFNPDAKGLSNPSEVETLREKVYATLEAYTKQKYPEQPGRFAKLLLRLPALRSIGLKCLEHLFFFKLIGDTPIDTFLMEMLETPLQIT

[8] = target: T7, Retinoic acid receptor alpha (Homo sapiens, UniProt P10276); experiment: Inhibition of [3H]ATRA binding to Retinoic acid receptor RAR alpha
T7 sequence (P10276 whole entry): T3 sequence (whole entry)

[9] = target: T4, Retinoic acid receptor RXR-beta; experiment: Transcriptional activation in CV-1 cells expressing Retinoid X receptor RXR beta; format: functional, cell-based
[10] = target: T8, Retinoic acid receptor beta (Homo sapiens, UniProt P10826); experiment: Inhibition of [3H]ATRA binding to Retinoic acid receptor RAR beta
T8 sequence (P10826 whole entry): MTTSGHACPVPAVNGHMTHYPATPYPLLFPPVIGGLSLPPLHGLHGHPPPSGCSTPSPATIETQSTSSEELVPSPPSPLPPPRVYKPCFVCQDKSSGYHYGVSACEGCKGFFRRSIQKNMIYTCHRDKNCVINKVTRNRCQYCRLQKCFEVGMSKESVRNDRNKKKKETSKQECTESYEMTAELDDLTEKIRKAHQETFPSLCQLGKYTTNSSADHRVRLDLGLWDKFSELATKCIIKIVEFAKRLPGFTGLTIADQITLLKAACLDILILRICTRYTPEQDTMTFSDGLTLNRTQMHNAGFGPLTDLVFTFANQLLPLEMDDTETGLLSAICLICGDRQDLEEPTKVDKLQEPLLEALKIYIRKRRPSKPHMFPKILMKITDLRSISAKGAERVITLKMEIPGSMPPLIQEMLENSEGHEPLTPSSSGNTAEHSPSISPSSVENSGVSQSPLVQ

[11] = target: T7, Retinoic acid receptor alpha; experiment: Transcriptional activation in CV-1 cells expressing Retinoic acid receptor RAR alpha; format: functional, cell-based
[12] = target: T8, Retinoic acid receptor beta; experiment: Transcriptional activation in CV-1 cells expressing Retinoic acid receptor RAR beta; format: functional, cell-based
[13] = target: T6, Retinoic acid receptor RXR-gamma; experiment: Transcriptional activation in CV-1 cells expressing Retinoid X receptor RXR gamma; format: functional, cell-based
[14] = target: T6, Retinoic acid receptor RXR-gamma; experiment: Transcriptional activation in CV-1 cells expressing Retinoid X receptor RXR gamma; Not active; format: functional, cell-based
[15] = target: T5, Retinoic acid receptor RXR-alpha; experiment: Transcriptional activation in CV-1 cells expressing Retinoid X receptor RXR alpha; Not active; format: functional, cell-based

| Compound | Efficacy [1] | Efficacy [2] | Efficacy [3] | Ki [4] | Ki [5] | Ki [7] | Ki [8] | EC50 [9] | Ki [10] | EC50 [12] | other results |
| --- | --- | --- | --- | --- | --- | --- | --- | --- | --- | --- | --- |
| CC1=C(/C=C/C(C)=C/C=C/C(C)=C/C(=O)O)C(C)(C)CCC1 | 100% | 100% | 100% | – | – | – | – | – | – | – | – |
| CC1=C(/C=C/C(C)=C\C=C\C(C)=C\C(=O)O)C(C)(C)CCC1 | 128% | 93% | 81% | – | – | – | – | – | – | – | – |
| CC(/C=C/C=C(\C)c1cc(C(C)(C)C)cc(C(C)(C)C)c1)=C\C(=O)O (stereo in doubt; form 1) [listing 1 of 2 here] | – | – | – | 10.2 nM | 4.6 nM | 9.3 nM | 63.5 nM | 87 nM | 90 nM | 24 nM | EC50 [6]: 134 nM; EC50 [11]: 65 nM; EC50 [13]: 77 nM |

The next lines start with results.

| Efficacy [1] | Efficacy [2] | Efficacy [3] | Ki [4] | Ki [5] | Ki [7] | Ki [8] | EC50 [9] | Ki [10] | EC50 [12] | Compound | other results |
| --- | --- | --- | --- | --- | --- | --- | --- | --- | --- | --- | --- |
| 27% | 58% | 39% | – | – | – | – | – | – | – | CC(/C=C/C=C(\C)c1cc(C(C)(C)C)cc(C(C)(C)C)c1)=C\C(=O)O (stereo in doubt; form 1) [listing 2 of 2 here] | – |
| – | – | – | 560 nM | 223 nM | 320 nM | 1.1 nM | Not Active | 0.7 nM | 2.2 nM | CC(/C=C/C=C(\C)c1cc(C(C)(C)C)cc(C(C)(C)C)c1)=C\C(=O)O (stereo in doubt; form 2) [listing 1 of 2 here] | EC50 [14]: Not Active; EC50 [15]: Not Active |
| – | 48% | 31% | – | – | – | – | – | – | – | CC(/C=C/C=C(\C)c1cc(C(C)(C)C)cc(C(C)(C)C)c1)=C\C(=O)O (stereo in doubt; form 2) [listing 2 of 2 here] | – |

— ChEMBL document CHEMBL1129042, “Discovery of novel retinoic acid receptor agonists having potent antiproliferative activity in cervical cancer cells” (J Med Chem, 1996)
